# Bioassay records deposited in PubChem by several laboratories.
# MOR-DOR inv ag: inverse agonists of human mu-delta opioid receptor heterodimerization. cell-based MOR-DOR heterodimer luminescence, inverse agonism. inhibition, % at 9.3 µM. 340,000 tested, 0.21% active; in the data active = inhibition above about 22%, passing the limit was not always enough;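 note: 0% = cells with DMSO and 100% = wells without cells with DMSO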
# Target sequence (P35372 whole entry, looked up): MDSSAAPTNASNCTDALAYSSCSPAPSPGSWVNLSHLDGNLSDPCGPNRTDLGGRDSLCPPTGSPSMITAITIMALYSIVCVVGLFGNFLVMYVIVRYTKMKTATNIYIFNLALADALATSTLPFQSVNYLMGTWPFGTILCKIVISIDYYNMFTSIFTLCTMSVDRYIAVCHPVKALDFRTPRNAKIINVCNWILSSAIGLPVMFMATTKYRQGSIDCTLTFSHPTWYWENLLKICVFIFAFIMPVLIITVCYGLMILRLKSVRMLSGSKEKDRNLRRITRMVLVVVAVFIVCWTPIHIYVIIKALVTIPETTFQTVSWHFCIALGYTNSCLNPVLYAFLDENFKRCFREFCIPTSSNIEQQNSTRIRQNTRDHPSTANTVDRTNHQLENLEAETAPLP
# Target sequence (P41143 whole entry, looked up): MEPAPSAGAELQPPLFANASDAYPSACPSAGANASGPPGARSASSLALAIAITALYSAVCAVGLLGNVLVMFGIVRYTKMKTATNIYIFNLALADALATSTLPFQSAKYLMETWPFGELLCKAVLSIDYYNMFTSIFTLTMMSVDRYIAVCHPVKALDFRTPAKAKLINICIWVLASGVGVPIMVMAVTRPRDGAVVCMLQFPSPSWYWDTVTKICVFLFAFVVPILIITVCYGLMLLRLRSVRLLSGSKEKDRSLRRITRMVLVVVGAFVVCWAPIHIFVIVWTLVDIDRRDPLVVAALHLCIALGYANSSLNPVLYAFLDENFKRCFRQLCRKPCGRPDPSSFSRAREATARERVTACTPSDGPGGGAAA
# MOR-DOR ag: OPRM1-OPRD1 heterodimerization agonism | P35372+P41143 | cells, luminescence | activation, % at 9.3 µM | 340,000 tested, 0.3% active | AID 504326; in the data active = activation above about 18%;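 note: 0% = vehicle-treated cells and 100% = reference agonist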
# HTR5A inv ag: counter-screen for OPRM1-OPRD1 inverse agonists: human HTR5A inverse agonism; 340,000 tested, 0.083% active; P47898; inhibition, % at 9.3 µM; HTR5A cell line, luminescence; in the data active = inhibition mostly above about 23%, no sharp cut-off; inactive = mostly below about 18%;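 note: 0% = cells with DMSO and 100% = no-cell wells with DMSO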
# Hep lipid drop: modulators of hepatic lipid droplet formation | AML12 mouse hepatocytes, oleate lipid droplets, BODIPY imaging | inhibition, % at 6.5 µM | 240,000 tested, 0.4% active;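 active = lipid droplet intensity inhibited by at least 50%, with more than 500 cells counted; inconclusive = wells with under 300 cells, treated as cytotoxic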
#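 Test system: AML12 mouse liver cells; schedule: overnight exposure; technique: high-content imaging of BODIPY-stained droplets and DAPI nuclei; read-out: % inhibition of corrected integrated BODIPY droplet signal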
# HTR5A ag ctr: counter-screen for OPRM1-OPRD1 agonists: human HTR5A agonism. P47898. HTR5A agonist assay, luminescence, cell-based. activation, % at 9.3 µM. 340,000 tested, 0.61% active. AID 504692; in the data active = activation mostly above about 9.5%, no sharp cut-off; inactive = mostly below about 7.6%;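 note: 0% = cells with vehicle only and 100% = reference agonist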
# * = called active by the depositor; ? = inconclusive; . = no result shown. The list is not random: actives were taken first. Their share in the collection is about 1.4%.
SMILES,MOR-DOR inv ag,MOR-DOR ag,HTR5A inv ag,Hep lipid drop,HTR5A ag ctr
O=C1OCC2OC(O)C(O)C(O)C2OC(=O)c2cc(O)c(O)c(O)c2-c2c(O)c(O)c3oc(=O)c4c(c(O)c(O)c5oc(=O)c2c3c54)-c2c1cc(O)c(O)c2O (stereo not given),.,.,.,3.4,.
COc1cccc(/C=N/N2CCN(C3c4ccccc4-c4ccccc43)CC2)c1O,2.2,-0.4,-11.9,57.3*,4.4
O=c1c2cc(Br)ccc2[nH]c(=S)n1Cc1ccccc1,-23.3,5.2,2.2,4.8,-0.6
COc1cccc(N2CCN(C(=S)NCc3ccco3)CC2)c1,9.2,-2.0,-25.3,.,13.3*
CC(C)(C)C(=O)O/N=C(\N)c1ccc(-c2csnn2)cc1,-24.0,4.9,-13.4,-1.0,5.2
CC(C)Sc1ccccc1C(=O)Nc1ccc2c(c1)n(C)c(=O)n2C,13.3,-2.8,8.2,.,-2.2
Cn1c2ccccc2c(=O)c2c(=O)n(C3CCCCC3)c(-c3ccco3)nc21,21.2,-4.1,-48.2,39.3,13.2*
CCC(=O)Nc1cccc(SC)c1,-16.6,2.7,15.0,-8.8,12.7*
Oc1ccccc1/C=N/NC(=S)NCCc1ccccc1,-23.3,5.2,-38.1,3.9,10.2*
CC1(C)CC(=O)C2=C(C1)NC(Nc1nc3ccccc3o1)=NC2c1ccccn1 (stereo not given),9.2,-1.9,-8.0,0.7,6.7
O=[N+]([O-])c1ccc(/C=C/C2=NN(c3ccccc3)C(c3ccco3)C2)o1 (stereo not given),-14.4,3.1,-9.1,53.6*,3.6
COc1cc2c(cc1OC)CN(C(=O)CN1CCN(S(=O)(=O)c3ccc(C)c(C)c3)CC1)CC2,11.7,-2.3,-4.1,-0.7,0.7
N#Cc1ccccc1OCC(=O)Nc1c(C(=O)C2CC2)oc2ccccc12,-13.7,2.4,-41.3,.,14.2*
N#Cc1ccc(CN2CCN(C(=O)c3ccc(S(=O)(=O)NCc4ccco4)cc3)CC2)cc1,-1.7,0.3,-42.2,.,11.6*
c1ccc(-c2ccn3nnnc3n2)cc1,-4.3,0.8,-7.3,14.6,4.6
COc1cc(OC)cc(C(=O)Nc2nc3ccc(S(C)(=O)=O)cc3s2)c1,-11.9,1.6,3.8,1.6,-1.4
Cc1ccccc1C1CCCN(Cc2nc(CC3CC3)no2)C1 (stereo not given),-34.1,6.3,-30.8,-0.8,-3.7
Cc1nc2scc(C)n2c(=O)c1S(=O)(=O)Nc1ccc(OC(F)(F)F)cc1,-19.7,3.6,-8.0,-20.0,4.1
O=C(CNc1ccccc1)N/N=C/c1c[nH]c2ccccc12,5.2,-1.1,-30.4,11.8,12.7*
COc1ccc(NC(=O)CSc2nc(N)c3cc4c(nc3n2)CCCC4)c(OC)c1,9.1,-1.7,-0.1,.,0.0
COc1ccc(OC)c(N=Nc2c(O)c3ccccc3[nH]c2=O)c1,-11.2,2.1,-56.3,.,13.8*
Cc1nc(/C(N)=N/OC(=O)c2c(-c3ccccc3Cl)noc2C)cs1,-13.9,2.7,-1.0,21.7,6.9
CN(C)C(=O)c1nc2ccccc2s1,-5.0,0.7,-11.0,3.7,3.9
CC(C)CC1(C)NC(=O)N(CC(=O)N2C(C)CCCC2C)C1=O (stereo not given),8.3,-2.2,2.9,.,13.1*
Cc1nn(-c2ccccc2)c(N2CCCC2)c1/C=N/Nc1ccc(S(=O)(=O)Nc2ccccc2)cc1[N+](=O)[O-],0.8,-0.2,2.2,82.2*,-2.2
SMILES,MOR-DOR inv ag,MOR-DOR ag,HTR5A inv ag,Hep lipid drop,HTR5A ag ctr
CC(=O)c1ccc(NC(=O)N2CCCC(C(=O)c3ccc4c(c3)OCO4)C2)cc1 (stereo not given),-10.9,1.5,-29.3,-16.8,11.0*
CC(C)(C)c1ccc(OCc2ccc(C(=O)N/N=C/c3ccc(O)c(O)c3)cc2)cc1,-23.9,5.0,-21.8,23.2,8.8*
CCCCCCCN(C(=O)CCl)c1cccc(C)c1,-426.3,79.3*,-128.7,14.2,84.4*
COc1cccc(CN(C)C(=O)CSCC(=O)Nc2cc(C)on2)c1OC,17.8,-3.4,-0.1,.,0.0
CC1(C)CC(=O)c2cc(C(=O)Nn3cnnc3)c(=O)n(-c3ccccc3)c2C1,12.4,-2.2,14.2,-0.1,-5.6
Cc1ccc(S(=O)(=O)/N=C2/C=C(Sc3ncn[nH]3)C(=O)c3ccccc32)c(C)c1,.,.,.,-10.0,.
COc1ccc(/C(N)=N/OC(=O)c2c(-c3ccccc3Cl)noc2C)cc1OC,-67.2,12.2,-29.0,-5.8,12.2*
O=C(CCl)N(C/C=C/c1ccccc1)c1ccc2c(c1)OCCO2,-173.7,37.9*,-179.9,5.8,70.6*
Cc1nc(C)c(C(=O)NNS(=O)(=O)c2ccccc2)s1,7.2,-1.0,-27.9,-6.9,10.1*
CC(C)CN1C(=O)/C(=C/c2c(N3CCc4ccccc4C3)nc3ccccn3c2=O)SC1=S,.,.,.,119.7*,.
COc1ccccc1C(=O)NNC(=O)CCC(=O)NCc1ccccc1,19.8,-3.7,2.1,7.1,-0.8
CNC[C@@H](Cc1ccccc1)NC[C@@H](CC1CCCCC1)NCCCc1ccccc1,-126.0,23.0*,-50.4,-3.9,19.8*
COCCn1c(N)c(C(=O)NS(=O)(=O)c2ccc(C)cc2)c(=O)[nH]c1=O,5.0,-1.0,-29.1,11.4,10.6*
COc1ccc(/C=C(\NC(=O)c2ccccc2)C(=O)N2CCC(C)CC2)cc1,7.8,-1.2,1.7,.,5.5
COc1ccc(N2CC(O)(c3ccc(C)cc3)[N+]3=C2CCCC3)cc1 (stereo not given),12.5,-2.7,-36.6,38.3,13.2*
N#Cc1c(C(F)(F)F)cc(-c2ccccc2Cl)[nH]c1=O,-4.5,0.8,-19.7,5.5,12.4*
CC[C@@H](C)[C@@H](C(=O)N1CCNCC1)n1cc(CCC(=O)O)nn1,13.4,-2.3,-5.4,-5.0,0.5
CC(C)(C)c1cc(NC(=O)Nc2ccccc2)no1,-29.4,6.2,-43.7,1.5,11.3*
Cc1ccc(CNC(=O)/C=C/c2ccccc2Cl)cc1,-2.3,0.4,-39.8,.,11.0*
CN1CCN(C2=C(Cl)C(=O)c3ccccc3C2=O)CC1,-136.3,28.1*,13.7,.,-3.5
Cc1cc(N2CCN(c3ccc(C(F)(F)F)cc3[N+](=O)[O-])CC2)c2ccccc2n1,10.0,-2.0,-10.5,-1.2,0.7
CC(C)(C)c1cc(=O)[nH]c(SCc2ccccc2Cl)n1,-45.0,8.0,-32.1,-1.8,12.3*
NNc1ccc(Cl)c(C(=O)O)c1,19.1,-3.6,-10.2,1.0,1.5
COC(=O)CCC(=O)OC1(C)C(=O)C2=CN(C3CC3)C(c3ccc(OC)cc3)=CC2=C(Br)C1=O (stereo not given),-52.7,9.4,-53.0,.,9.4*
COc1ccc(CCN2C(=O)CC(N3CCOCC3)C2=O)cc1 (stereo not given),5.0,-0.8,-6.2,11.4,4.8
CCOC(=O)c1nnn(-c2nonc2N)c1COc1ccccc1,-18.8,3.3,-11.0,-13.6,11.0*
c1ccc(-c2cnn3nnnc3n2)cc1,-4.1,0.7,-25.5,.,12.4*
